The text below walks through data of ChEMBL document CHEMBL3351764, “Design, synthesis and biological activity of flavonoid derivatives as selective agonists for neuromedin U 2 receptor” (Bioorg Med Chem, 2014).

Molecules are shown by their SMILES. pEC50: −log10 of the molar value. Activity calls are given as the source filed them. The calls are words filed in the database; no cut-off is given here.

Test [1] has as its target Melanocortin receptor 4 (Homo sapiens) (UniProt P32245). The experiment in a line: Agonist activity at human MC4 receptor at 100 uM to 5 mM.
Test [2] deals with Neuromedin-U receptor 2 (Homo sapiens, UniProt Q9GZQ4). Put plainly: Agonist activity at human NMU2R transfected in HEK293 cells after 7 hrs by luciferase reporter gene assay. In kind it is cell-based. The settings on record: for pEC50: read-out: EC50; for EC50: hek293. The gist of the method:
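HEK-293 cells were stably co-transfected with a reporter gene construct and human NMU2R cDNA in pcDNA3.1(+), maintained under G418 selection at 37 °C in 5% CO2, then seeded and incubated overnight. Compounds were added at various concentrations for 7 h at 37 °C, followed by Bright-Glo luciferase read-out. Forskolin and NMU served as positive controls. EC50 was fitted by four-parameter logistic regression; means ± SEM of three independent experiments.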
In general terms: Reporter assays use an easily measured gene product as a stand-in for the process of interest.

Test [3] concerns the target T1, Muscarinic acetylcholine receptor M1 (Homo sapiens) (UniProt P11229).
T1 sequence (whole entry): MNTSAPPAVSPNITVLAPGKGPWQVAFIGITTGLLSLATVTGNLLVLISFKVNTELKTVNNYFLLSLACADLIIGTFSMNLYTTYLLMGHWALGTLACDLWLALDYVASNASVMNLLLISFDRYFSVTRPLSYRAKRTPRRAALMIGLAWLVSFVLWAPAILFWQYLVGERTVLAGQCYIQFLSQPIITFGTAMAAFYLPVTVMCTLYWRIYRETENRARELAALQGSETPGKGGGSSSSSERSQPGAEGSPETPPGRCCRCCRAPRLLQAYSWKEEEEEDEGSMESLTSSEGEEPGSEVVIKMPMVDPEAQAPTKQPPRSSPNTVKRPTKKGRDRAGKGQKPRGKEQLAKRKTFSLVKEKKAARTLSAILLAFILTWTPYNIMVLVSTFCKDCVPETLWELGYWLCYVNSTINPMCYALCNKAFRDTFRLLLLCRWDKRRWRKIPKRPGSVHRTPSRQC
Put plainly: Agonist activity at human M1 receptor at 100 uM to 5 mM.

Test [4] addresses Melanocortin receptor 5 (Mus musculus) (UniProt P41149). The experiment in a line: Agonist activity at mouse MC5 receptor at 100 uM to 5 mM.
Test [5] concerns the target Melanocyte-stimulating hormone receptor (Mus musculus) (UniProt Q01727). Put plainly: Agonist activity at mouse MC1 receptor at 100 uM to 5 mM.
Test [6] concerns the target T2, Adenosine receptor A1 (Homo sapiens) (UniProt P30542).
T2 sequence (whole entry): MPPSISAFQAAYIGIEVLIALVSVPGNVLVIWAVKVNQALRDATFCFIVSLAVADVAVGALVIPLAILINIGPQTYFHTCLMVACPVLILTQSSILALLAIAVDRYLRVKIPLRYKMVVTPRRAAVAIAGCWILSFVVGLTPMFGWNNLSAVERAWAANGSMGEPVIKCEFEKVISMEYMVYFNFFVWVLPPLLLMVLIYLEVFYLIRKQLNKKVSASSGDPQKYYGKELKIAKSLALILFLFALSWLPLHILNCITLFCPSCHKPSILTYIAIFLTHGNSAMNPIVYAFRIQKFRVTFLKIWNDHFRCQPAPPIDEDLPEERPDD
The experiment in a line: Agonist activity at human A1 receptor at 100 uM to 5 mM.

The target in test [7] is T3, Neuromedin-U receptor 1 (Homo sapiens) (UniProt Q9HB89).
T3 sequence (whole entry): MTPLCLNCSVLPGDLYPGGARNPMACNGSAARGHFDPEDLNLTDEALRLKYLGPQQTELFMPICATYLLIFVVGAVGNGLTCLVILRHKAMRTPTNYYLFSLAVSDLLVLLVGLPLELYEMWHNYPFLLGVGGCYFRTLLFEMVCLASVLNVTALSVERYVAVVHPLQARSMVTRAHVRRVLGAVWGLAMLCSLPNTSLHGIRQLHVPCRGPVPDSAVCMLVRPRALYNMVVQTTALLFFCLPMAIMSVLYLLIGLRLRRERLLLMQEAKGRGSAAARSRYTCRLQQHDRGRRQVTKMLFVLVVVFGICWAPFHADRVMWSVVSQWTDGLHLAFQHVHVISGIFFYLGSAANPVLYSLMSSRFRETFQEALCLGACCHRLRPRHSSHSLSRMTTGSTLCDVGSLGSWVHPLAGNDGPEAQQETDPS
Put plainly: Agonist activity at human NMU1 receptor at 100 uM to 5 mM.

Test [8] addresses D(1A) dopamine receptor (Homo sapiens) (UniProt P21728). The experiment in a line: Agonist activity at human D1 receptor at 100 uM to 5 mM.
The target of test [9] is T4, Parathyroid hormone/parathyroid hormone-related peptide receptor (Homo sapiens) (UniProt Q03431).
T4 sequence (whole entry): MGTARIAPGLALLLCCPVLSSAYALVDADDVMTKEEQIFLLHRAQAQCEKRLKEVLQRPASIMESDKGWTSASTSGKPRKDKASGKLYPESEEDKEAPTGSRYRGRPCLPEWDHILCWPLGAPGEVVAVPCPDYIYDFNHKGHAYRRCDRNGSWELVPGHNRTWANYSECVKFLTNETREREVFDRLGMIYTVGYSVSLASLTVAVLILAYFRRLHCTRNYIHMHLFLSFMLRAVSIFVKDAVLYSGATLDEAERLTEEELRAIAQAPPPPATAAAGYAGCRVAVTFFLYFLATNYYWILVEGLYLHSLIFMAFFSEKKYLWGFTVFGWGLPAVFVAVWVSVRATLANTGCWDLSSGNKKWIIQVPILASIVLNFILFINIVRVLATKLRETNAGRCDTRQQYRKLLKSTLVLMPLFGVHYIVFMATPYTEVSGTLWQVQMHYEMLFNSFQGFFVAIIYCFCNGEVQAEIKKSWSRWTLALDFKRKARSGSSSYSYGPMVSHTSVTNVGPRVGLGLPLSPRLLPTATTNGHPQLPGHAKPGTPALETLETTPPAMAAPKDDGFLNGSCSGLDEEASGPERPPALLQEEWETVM
The experiment in a line: Agonist activity at human PTH receptor at 100 uM to 5 mM.

The target of test [10] is Melanocyte-stimulating hormone receptor (Homo sapiens) (UniProt Q01726). Put plainly: Agonist activity at human MC1 receptor at 100 uM to 5 mM.
Sequence of Melanocyte-stimulating hormone receptor (Homo sapiens) (Q01726 whole entry, looked up): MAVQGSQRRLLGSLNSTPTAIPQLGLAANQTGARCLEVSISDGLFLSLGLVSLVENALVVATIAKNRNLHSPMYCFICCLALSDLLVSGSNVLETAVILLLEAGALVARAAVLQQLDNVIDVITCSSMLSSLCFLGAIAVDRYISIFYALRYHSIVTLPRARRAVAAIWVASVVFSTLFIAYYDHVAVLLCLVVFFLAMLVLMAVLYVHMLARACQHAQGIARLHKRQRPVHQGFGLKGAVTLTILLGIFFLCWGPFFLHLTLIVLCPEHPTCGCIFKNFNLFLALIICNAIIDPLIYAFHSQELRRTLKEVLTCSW
Test [11] deals with T5, C5a anaphylatoxin chemotactic receptor 1 (Homo sapiens) (UniProt P21730).
T5 sequence (whole entry): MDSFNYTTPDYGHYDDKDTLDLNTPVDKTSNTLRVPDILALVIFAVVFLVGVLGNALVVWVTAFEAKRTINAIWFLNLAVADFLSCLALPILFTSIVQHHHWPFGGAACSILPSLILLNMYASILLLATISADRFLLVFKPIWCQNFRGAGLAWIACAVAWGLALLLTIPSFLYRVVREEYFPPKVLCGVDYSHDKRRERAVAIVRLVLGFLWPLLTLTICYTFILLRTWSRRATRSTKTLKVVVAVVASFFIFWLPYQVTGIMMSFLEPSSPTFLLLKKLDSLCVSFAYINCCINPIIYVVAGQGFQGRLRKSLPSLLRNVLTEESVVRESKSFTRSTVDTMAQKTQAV
Put plainly: Agonist activity at human C5a receptor at 100 uM to 5 mM.

Test [12] concerns the target Adrenocorticotropic hormone receptor (Homo sapiens) (UniProt Q01718). The experiment in a line: Agonist activity at human MC2 receptor at 100 uM to 5 mM.

Sequence of Melanocortin receptor 4 (Homo sapiens) (P32245 whole entry): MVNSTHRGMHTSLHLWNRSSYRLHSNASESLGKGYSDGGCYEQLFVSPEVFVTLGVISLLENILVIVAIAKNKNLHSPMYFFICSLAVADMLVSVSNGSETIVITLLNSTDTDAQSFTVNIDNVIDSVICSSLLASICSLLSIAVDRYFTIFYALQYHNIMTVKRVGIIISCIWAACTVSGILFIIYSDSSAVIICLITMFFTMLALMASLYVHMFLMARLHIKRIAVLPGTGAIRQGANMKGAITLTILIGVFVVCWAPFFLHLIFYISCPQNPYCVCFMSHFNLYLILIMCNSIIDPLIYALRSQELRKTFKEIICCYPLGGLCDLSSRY
Sequence of Neuromedin-U receptor 2 (Q9GZQ4 whole entry): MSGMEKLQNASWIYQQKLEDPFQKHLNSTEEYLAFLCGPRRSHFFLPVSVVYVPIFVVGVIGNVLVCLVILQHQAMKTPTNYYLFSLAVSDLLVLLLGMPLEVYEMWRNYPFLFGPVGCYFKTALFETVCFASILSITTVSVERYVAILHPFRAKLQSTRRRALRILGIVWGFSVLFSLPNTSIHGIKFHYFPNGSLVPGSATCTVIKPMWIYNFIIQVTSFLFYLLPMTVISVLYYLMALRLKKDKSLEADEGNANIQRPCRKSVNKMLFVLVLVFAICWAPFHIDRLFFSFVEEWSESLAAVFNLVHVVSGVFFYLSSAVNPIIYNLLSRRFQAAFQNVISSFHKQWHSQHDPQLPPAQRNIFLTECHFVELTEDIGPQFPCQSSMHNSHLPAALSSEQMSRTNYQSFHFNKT
Sequence of Melanocyte-stimulating hormone receptor (Mus musculus) (Q01727 whole entry, looked up): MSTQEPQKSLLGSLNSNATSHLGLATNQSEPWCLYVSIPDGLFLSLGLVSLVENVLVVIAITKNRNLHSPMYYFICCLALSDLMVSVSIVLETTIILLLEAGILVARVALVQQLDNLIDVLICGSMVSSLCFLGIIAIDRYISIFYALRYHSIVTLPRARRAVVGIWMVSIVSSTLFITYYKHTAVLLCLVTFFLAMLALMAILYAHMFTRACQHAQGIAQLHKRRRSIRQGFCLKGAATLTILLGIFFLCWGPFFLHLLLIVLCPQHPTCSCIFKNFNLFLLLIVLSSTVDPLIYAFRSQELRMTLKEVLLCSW
Sequence of Adrenocorticotropic hormone receptor (Homo sapiens) (Q01718 whole entry): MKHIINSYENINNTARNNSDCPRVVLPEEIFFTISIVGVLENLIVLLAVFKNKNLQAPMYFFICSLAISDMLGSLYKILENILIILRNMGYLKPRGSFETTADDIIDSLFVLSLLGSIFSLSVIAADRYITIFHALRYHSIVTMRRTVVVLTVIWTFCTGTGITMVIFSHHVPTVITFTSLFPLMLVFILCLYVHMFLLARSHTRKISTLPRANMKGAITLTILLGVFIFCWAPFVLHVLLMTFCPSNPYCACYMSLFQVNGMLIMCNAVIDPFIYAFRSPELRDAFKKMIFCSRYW
Sequence of Melanocortin receptor 5 (Mus musculus) (P41149 whole entry): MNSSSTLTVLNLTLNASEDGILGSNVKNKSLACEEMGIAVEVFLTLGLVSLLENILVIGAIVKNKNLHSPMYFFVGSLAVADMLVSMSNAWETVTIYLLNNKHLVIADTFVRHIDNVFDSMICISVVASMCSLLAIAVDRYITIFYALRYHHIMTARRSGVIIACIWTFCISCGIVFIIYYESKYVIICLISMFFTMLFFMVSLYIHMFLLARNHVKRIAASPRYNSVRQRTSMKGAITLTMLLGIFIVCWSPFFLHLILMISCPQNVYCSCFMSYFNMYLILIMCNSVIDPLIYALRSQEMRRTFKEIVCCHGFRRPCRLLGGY
Sequence of D(1A) dopamine receptor (Homo sapiens) (P21728 whole entry): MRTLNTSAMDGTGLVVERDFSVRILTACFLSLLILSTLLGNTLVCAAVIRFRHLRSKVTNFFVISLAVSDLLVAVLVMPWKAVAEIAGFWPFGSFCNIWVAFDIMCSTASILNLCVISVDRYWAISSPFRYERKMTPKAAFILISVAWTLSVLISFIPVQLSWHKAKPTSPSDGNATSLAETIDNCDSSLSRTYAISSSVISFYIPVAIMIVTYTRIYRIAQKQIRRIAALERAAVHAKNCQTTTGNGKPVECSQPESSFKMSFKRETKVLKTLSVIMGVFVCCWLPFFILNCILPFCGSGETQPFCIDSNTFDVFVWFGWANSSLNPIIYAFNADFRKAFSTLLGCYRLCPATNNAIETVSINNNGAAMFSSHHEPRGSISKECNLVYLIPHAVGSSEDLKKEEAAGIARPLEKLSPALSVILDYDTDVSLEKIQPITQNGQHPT

Consider `O=c1c(O)c(-c2ccc(Br)cc2F)oc2ccccc12`, for which the outcome in [1], in test [3], in test [4], in test [5], in test [6] and in test [7] was inactive. Moreover, the outcome in test [8], in test [9], in test [10], in test [11] and in test [12] was inactive. The pEC50 (in general, −log10 of the EC50, conventionally taken in molar units) in test [2] was 4.14.
Regarding `COc1ccc(F)c(-c2oc3ccccc3c(=O)c2O)c1`, the outcome in [1], in test [3], in test [4], in [5], in test [6] and in [7] was inactive. Further, the result in test [8], in [9], in [10], in test [11] and in test [12] was inactive. The pEC50 in test [2] is 3.60.
For `CCN(CC)c1ccc(-c2oc3ccccc3c(=O)c2O)cc1`, the result in test [1], in test [3], in [4], in [5], in [6] and in [7] was inactive. For the same compound, the result in test [8], in test [9], in [10], in test [11] and in test [12] was inactive. In test [2], the EC50 result is given as “Not Active”.
Regarding `COc1cccc(-c2oc3ccccc3c(=O)c2O)c1`, the result in [1], in test [3], in [4], in test [5], in [6] and in test [7] was inactive. The result in [8], in test [9], in test [10], in [11] and in [12] was inactive. In [2], the EC50 entry is reported as “Not Active”.
Regarding `CN(C)c1ccc(C2C=Cc3ccccc3O2)cc1` (racemic), the result in [1], in test [3], in [4], in test [5], in test [6] and in test [7] was inactive. The result in [8], in [9], in test [10], in [11] and in test [12] was inactive. For the same compound, in test [2], the EC50 result is reported as “Not Active”.
Turning to `O=c1cc(-c2ccc(Cl)cc2Cl)oc2ccccc12`, the result in test [1], in test [3], in test [4], in test [5], in [6] and in test [7] was inactive. Besides, the result in [8], in test [9], in test [10], in test [11] and in test [12] was inactive. Moreover, the EC50 entry in test [2] was “Not Active”.
Consider `Clc1ccc(C2C=Cc3ccccc3O2)c(Cl)c1` (racemic), for which the result in test [1], in [3], in [4], in [5], in [6] and in test [7] was inactive. Also, the result in test [8], in test [9], in test [10], in test [11] and in test [12] was inactive. Further, the EC50 result in [2] is “Not Active”.
Turning to `O=c1c(O)c(-c2cccc(Cl)c2F)oc2ccccc12`, the outcome in [1], in test [3], in [4], in test [5], in [6] and in test [7] was inactive. Besides, the result in test [8], in [9], in [10], in [11] and in test [12] was inactive. Also, the pEC50 in [2] is 4.51.
Consider `COc1ccc(C2C=Cc3ccccc3O2)cc1O` (racemic), for which the outcome in [1], in [3], in test [4], in test [5], in test [6] and in test [7] was inactive. For the same compound, the result in [8], in [9], in test [10], in test [11] and in [12] was inactive. The EC50 result in [2] was “Not Active”.
